≈ marks a conversion by molar mass, not a printed value. Calls of active or inactive are those of the source. No cut-off for these calls is given here.
Experiments:
U-251 [1] = test: Cytotoxicity against human U251 cells assessed as reduction in surviving fraction at 10.0 ug/ml after 48 hrs by SRB assay; assay type: functional, cell-based
Method in brief: (§1)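 Cells seeded at 10⁴ cells/well and left 24 h to attach, then exposed to […] in triplicate wells per dose. Incubation 48 h, 37 °C, 5% CO₂. Cells fixed and stained with sulforhodamine B, excess dye removed with acetic acid, bound dye taken up in Tris EDTA and read on an ELISA reader. Surviving fraction plotted against concentration.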

[2] = Antitumor activity against mouse EAC cells assessed as inhibition of cell viability at 100 ug/ml after 2 hrs by trypan blue exclusion assay; assay type: functional; settings: Ehrlich
Method in brief: (§2)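 EAC cells aspirated from ascitic fluid of inoculated mice and diluted in saline; 0.1 mL cell suspension, 0.8 mL RPMI 1640 and 0.1 mL compound (25, 50 or 100) incubated 2 h at 37 °C; non-viable cells counted by trypan blue exclusion; % non-viable = dead/total × 100.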

Bacillus subtilis [3] = test: Antibacterial activity against Bacillus subtilis NCIB 3610 at 5 mg/ml by agar disk diffusion assay; assay type: functional; settings: Bacillus subtilis, NCIB 3610; read-out: DIZ
U-251 [4] = test: Cytotoxicity against human U251 cells assessed as reduction in surviving fraction at 1 ug/ml after 48 hrs by SRB assay; assay type: functional, cell-based; method in brief: as §1
Aspergillus niger [5] = test: Antifungal activity against Aspergillus niger Ferm-BAM C-21 by macrotube dilution assay; assay type: functional
Method in brief: (§3)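 Macrotube twofold dilution per NCCLS/CLSI guidelines for fungi; 2 mg compound in 2.0 mL DMF, serially diluted across 14 tubes of Czapek's Dox medium, with a control tube; inoculum added to halve the concentration; 30 °C for 72 h; MIC is the lowest concentration without visible growth.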

Bacillus subtilis [6] = test: Antibacterial activity against Bacillus subtilis NCIB 3610 at 1 mg/ml by agar disk diffusion assay; assay type: functional; settings: Bacillus subtilis, NCIB 3610; read-out: DIZ
HCT-116 [7] = test: Cytotoxicity against human HCT116 cells assessed as reduction in surviving fraction at 10.0 ug/ml after 48 hrs by SRB assay; assay type: functional, cell-based
Method in brief: (§4)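 HCT116 cells seeded at 10⁴ per well and allowed to attach for 24 h; exposed to 0, 1, 2.5, 5 or 10 in triplicate for 48 h at 37 °C in 5% CO₂; fixed and stained with sulforhodamine B; bound dye recovered in Tris EDTA and read on an ELISA reader; surviving fraction plotted against concentration.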

Coxsackievirus B4 = test: Antiviral activity against Coxsackievirus B4 infected african green monkey Vero cells at 10^-4 dilution of 5 mg/ml by plaque formation assay; assay type: functional, organism-based
Method in brief: (§5)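 Compound dilutions prepared from a 5 mg/mL DMSO stock, using the maximum non-toxic dilution for Vero cells over 3 days; 0.1 mL virus (10³) mixed with 0.1 mL compound for 1 h at room temperature; mixture inoculated onto washed Vero monolayers in 12-well plates and adsorbed at 37 °C; 2× MEM/agarose overlay applied; read-out % reduction in plaque count versus untreated virus control.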

HeLa = test: Cytotoxicity against human HeLa cells assessed as surviving fraction after 48 hrs by SRB assay; assay type: functional, cell-based; settings: Homo sapiens, HeLa, 48 h; read-out: IC50; method in brief: as §1
Bacillus subtilis [8] = test: Antibacterial activity against Bacillus subtilis NCIB 3610 at 2.5 mg/ml by agar disk diffusion assay; assay type: functional; settings: Bacillus subtilis, NCIB 3610; read-out: DIZ
[9] = Antitumor activity against mouse EAC cells assessed as inhibition of cell viability at 25 ug/ml after 2 hrs by trypan blue exclusion assay; assay type: functional; settings: Ehrlich; method in brief: as §2
Pseudomonas aeruginosa [10] = test: Antibacterial activity against Pseudomonas aeruginosa NCIB 9016 at 2.5 mg/ml by agar disk diffusion assay; assay type: functional; settings: Pseudomonas aeruginosa, NCIB 9016; read-out: DIZ
Klebsiella pneumoniae = test: Antimicrobial activity against Klebsiella pneumoniae NCIMB 9111 by macrotube dilution assay; assay type: functional
Human alphaherpesvirus 1 = test: Antiviral activity against HSV1 infected african green monkey Vero cells at 10^-4 dilution of 5 mg/ml by plaque formation assay; assay type: functional; method in brief: as §5
Hepatovirus A = test: Antiviral activity against Hepatitis A virus infected african green monkey Vero cells at 10^-4 dilution of 5 mg/ml by plaque formation assay; assay type: functional; method in brief: as §5
Aspergillus niger [11] = test: Antifungal activity against Aspergillus niger Ferm-BAM C-21 at 1 mg/ml by agar disk diffusion assay; assay type: functional; settings: read-out: DIZ
Method in brief: (§6)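 Fungi maintained on Czapek's Dox agar; agar well diffusion with 1 cm wells and […] of each concentration (1, 2.5, 5 mg/mL) in DMF; inhibition zone diameter measured.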

HepG2 = test: Cytotoxicity against human HepG2 cells assessed as surviving fraction after 48 hrs by SRB assay; assay type: functional, cell-based; settings: hepg2; method in brief: as §1
Aspergillus niger [12] = test: Antifungal activity against Aspergillus niger Ferm-BAM C-21 at 5 mg/ml by agar disk diffusion assay; assay type: functional; settings: read-out: DIZ; method in brief: as §6
U-251 [13] = test: Cytotoxicity against human U251 cells assessed as surviving fraction after 48 hrs by SRB assay; assay type: functional, cell-based; settings: Homo sapiens, U-251, 48 h; read-out: IC50; method in brief: as §1
HCT-116 [14] = test: Cytotoxicity against human HCT116 cells assessed as reduction in surviving fraction at 2.5 ug/ml after 48 hrs by SRB assay; assay type: functional, cell-based; method in brief: as §4
MCF7 [15] = test: Cytotoxicity against human MCF7 cells assessed as surviving fraction after 48 hrs by SRB assay; assay type: functional, cell-based; settings: Homo sapiens, MCF7, 48 h; read-out: IC50; method in brief: as §1
Salmonella typhi = test: Antimicrobial activity against Salmonella typhi NCIMB 9331 by macrotube dilution assay; assay type: functional, Salmonella enterica subsp. enterica serovar Typhi; settings: Salmonella enterica
MCF7 [16] = test: Cytotoxicity against human MCF7 cells assessed as reduction in surviving fraction at 1 ug/ml after 48 hrs by SRB assay; assay type: functional, cell-based; method in brief: as §1
HCT-116 [17] = test: Cytotoxicity against human HCT116 cells assessed as reduction in surviving fraction at 5.0 ug/ml after 48 hrs by SRB assay; assay type: functional, cell-based; method in brief: as §4
[18] = Antitumor activity against mouse EAC cells assessed as inhibition of cell viability at 50 ug/ml after 2 hrs by trypan blue exclusion assay; assay type: functional; settings: Ehrlich; method in brief: as §2
Aspergillus niger [19] = test: Antifungal activity against Aspergillus niger Ferm-BAM C-21 at 2.5 mg/ml by agar disk diffusion assay; assay type: functional; settings: read-out: DIZ; method in brief: as §6
MCF7 [20] = test: Cytotoxicity against human MCF7 cells assessed as reduction in surviving fraction at 5.0 ug/ml after 48 hrs by SRB assay; assay type: functional, cell-based; method in brief: as §1
MCF7 [21] = test: Cytotoxicity against human MCF7 cells assessed as reduction in surviving fraction at 10.0 ug/ml after 48 hrs by SRB assay; assay type: functional, cell-based; method in brief: as §1
Pseudomonas aeruginosa [22] = test: Antibacterial activity against Pseudomonas aeruginosa NCIB 9016 at 1 mg/ml by agar disk diffusion assay; assay type: functional; settings: Pseudomonas aeruginosa, NCIB 9016; read-out: DIZ
Bacillus subtilis [23] = test: Antimicrobial activity against Bacillus subtilis NCTC 1040 by macrotube dilution assay; assay type: functional
HCT-116 [24] = test: Cytotoxicity against human HCT116 cells assessed as reduction in surviving fraction at 1 ug/ml after 48 hrs by SRB assay; assay type: functional, cell-based; method in brief: as §4
Candida albicans [25] = test: Antifungal activity against Candida albicans IMRU 3669 at 5 mg/ml by agar disk diffusion assay; assay type: functional; settings: Candida albicans, IMRU 3669; read-out: DIZ; method in brief: as §6
Candida albicans [26] = test: Antifungal activity against Candida albicans IMRU 3669 at 1 mg/ml by agar disk diffusion assay; assay type: functional; settings: read-out: DIZ; method in brief: as §6
Pseudomonas aeruginosa [27] = test: Antibacterial activity against Pseudomonas aeruginosa NCIB 9016 at 5 mg/ml by agar disk diffusion assay; assay type: functional; settings: Pseudomonas aeruginosa, NCIB 9016; read-out: DIZ
Candida albicans [28] = test: Antifungal activity against Candida albicans IMRU 3669 at 2.5 mg/ml by agar disk diffusion assay; assay type: functional; settings: read-out: DIZ; method in brief: as §6
HCT-116 [29] = test: Cytotoxicity against human HCT116 cells assessed as surviving fraction after 48 hrs by SRB assay; assay type: functional, cell-based; settings: Homo sapiens, HCT-116, 48 h; read-out: IC50; method in brief: as §1
U-251 [30] = test: Cytotoxicity against human U251 cells assessed as reduction in surviving fraction at 2.5 ug/ml after 48 hrs by SRB assay; assay type: functional, cell-based; method in brief: as §1
MCF7 [31] = test: Cytotoxicity against human MCF7 cells assessed as reduction in surviving fraction at 2.5 ug/ml after 48 hrs by SRB assay; assay type: functional, cell-based; method in brief: as §1
Candida albicans [32] = test: Antifungal activity against Candida albicans IMRU 3669 by macrotube dilution assay; assay type: functional; method in brief: as §3
Staphylococcus aureus = test: Antimicrobial activity against Staphylococcus aureus NCTC 7447 by macrotube dilution assay; assay type: functional
U-251 [33] = test: Cytotoxicity against human U251 cells assessed as reduction in surviving fraction at 5.0 ug/ml after 48 hrs by SRB assay; assay type: functional, cell-based; method in brief: as §1

N=C1C(=S)N(c2ccc(Br)cc2)C(=S)N1c1ccc(Br)cc1
Activity (U-251 [1]): Active
inhibition at 100 µg/mL [2]: 90%
zone of inhibition at 5000 µg/mL (Bacillus subtilis [3]): 32 mm
Activity (U-251 [4]): Active
MIC (Aspergillus niger [5]): 0.49 µg/mL (≈ 1.08 µM)
zone of inhibition at 1000 µg/mL (Bacillus subtilis [6]): 21 mm
Activity (HCT-116 [7]): Active
Activity (Coxsackievirus B4): inactive
IC50 (HeLa): 8.93 µg/mL (≈ 19.6 µM)
zone of inhibition at 2500 µg/mL (Bacillus subtilis [8]): 25 mm
inhibition at 25 µg/mL [9]: 50%
zone of inhibition at 2500 µg/mL (Pseudomonas aeruginosa [10]): 19 mm
MIC (Klebsiella pneumoniae): 7.8 µg/mL (≈ 17.1 µM)
Activity (Human alphaherpesvirus 1): 50%
Activity (Hepatovirus A): inactive
zone of inhibition at 1000 µg/mL (Aspergillus niger [11]): 15 mm
IC50 (HepG2): Not Active
zone of inhibition at 5000 µg/mL (Aspergillus niger [12]): 20 mm
IC50 (U-251 [13]): 1.28 µg/mL (≈ 2.81 µM)
Activity (HCT-116 [14]): Active
IC50 (MCF7 [15]): 3.09 µg/mL (≈ 6.79 µM)
MIC (Salmonella typhi): 1.95 µg/mL (≈ 4.28 µM)
Activity (MCF7 [16]): Active
Activity (HCT-116 [17]): Active
inhibition at 50 µg/mL [18]: 70%
zone of inhibition at 2500 µg/mL (Aspergillus niger [19]): 18 mm
Activity (MCF7 [20]): Active
Activity (MCF7 [21]): Active
zone of inhibition at 1000 µg/mL (Pseudomonas aeruginosa [22]): 18 mm
MIC (Bacillus subtilis [23]): 3.9 µg/mL (≈ 8.57 µM)
Activity (HCT-116 [24]): Active
zone of inhibition at 5000 µg/mL (Candida albicans [25]): 23 mm
zone of inhibition at 1000 µg/mL (Candida albicans [26]): 18 mm
zone of inhibition at 5000 µg/mL (Pseudomonas aeruginosa [27]): 21 mm
zone of inhibition at 2500 µg/mL (Candida albicans [28]): 20 mm
IC50 (HCT-116 [29]): 4.56 µg/mL (≈ 10 µM)
Activity (U-251 [30]): Active
Activity (MCF7 [31]): Active
MIC (Candida albicans [32]): 1.95 µg/mL (≈ 4.28 µM)
MIC (Staphylococcus aureus): 15.6 µg/mL (≈ 34.3 µM)
Activity (U-251 [33]): Active
